# Screening results from PubChem.
# Shown are actives, neighbours in structure and some others; about 2.4% of the full set was active somewhere.
# Runt-CBFb FRET – Runt domain-CBFb interaction inhibition. Q01196+Q13951. Cerulean-Runt/Venus-CBFb FRET ratio 530/480, 1 h. inhibition, % at 20 µM. actives 0.46% (n = 220,000). AID 1496;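 active = inhibition over about 50% at 20 µM in the single-dose screen, limit read from the data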;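 note: 0% = DMSO wells and 100% = excess unlabeled CBFb competitor control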
#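 Schedule: protein complex preformed 1 h, compound exposure 1 h, room temperature, dark; test system: Cerulean-labeled Runt domain protein; amount: 100 nM per protein; buffer or medium: Tris 50 mM pH 7.5, KCl, K2SO4, 0.01% BSA; read-out: loss of energy transfer signal; detection: FRET fluorescence; controls: 5 µM unlabeled CBFb as full-inhibition high control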
# RanGTP-Imp inh – disruptors of Ran-importin-beta complex formation – biochemical, FRET, CFP-Ran, YFP-importin-beta, homogeneous, primary screen. inhibition, % (no concentration beside the values). actives 1.1% (n = 300,000). AID 2216. cell-free CFP-Ran/YFP-importin-beta FRET ratio;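 active = more than half of the replicate wells show a fall in the fluorescence ratio signal beyond about 16%, limit read from the data, passing the limit was not always enough; inconclusive = exactly half of the replicate wells pass the set limit; inactive = fewer than half of replicates pass the limit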;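 note: 0% = DMSO wells and 100% = Ran loaded with GDP instead of GTP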
# Runt-SMMHC FRET – blocks binding of human RUNX1 Runt domain to CBFb-SMMHC; Cerulean-Runt/Venus-CBFb-SMMHC FRET ratio 530/480, 1 h; inhibition, % at 20 µM; actives 0.74% (n = 220,000);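 active = mean inhibition across duplicate retests at 20 µM reaching about 50%, limit read from the data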;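 note: 0% = DMSO wells and 100% = wells with excess untagged CBFb-SMMHC; inhibitors lower the FRET ratio by blocking Runt binding to CBFb-SMMHC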
# MEX-5 binding – C. elegans MEX-5 TCR-2 RNA binding activity; activity score (negative = inhibition of binding), % at 10 µM; AID 1832; Q9XUB2; actives 0.38% (n = 300,000); MEX-5/FITC-TCR2 RNA binding, fluorescence polarization; active compounds read low;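 active = inhibition past about -25% in most replicates, and total fluorescence under double the plate's negative control median, limit read from the data; inconclusive = replicates evenly split on the limit, or fluorescence at least double controls; inactive = too little inhibition in most replicates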;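 note: 0% = DMSO and -100% = 5 µM competing unlabeled TCR2 RNA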
# EBV gp42 block – blocks Epstein-Barr virus glycoprotein 42 binding; Q1HVG2; Fluorescence polarization binding assay, mP read-out; inhibition, % (tested at 21.74 µM); actives 0.42% (n = 220,000); AID 1085; in the data active = inhibition above about 50%
# LANA-H2A inh – blocks KSHV LANA binding to histone H2A/H2B | cell-free LANA-H2A/H2B peptide, fluorescence polarization | inhibition, % (no concentration beside the values) | actives 0.6% (n = 320,000) | AID 2629; in the data active = inhibition mostly above about 10%, no sharp cut-off; inactive = mostly below about 6.7%
# Target sequence (Q9QR71 whole entry, looked up): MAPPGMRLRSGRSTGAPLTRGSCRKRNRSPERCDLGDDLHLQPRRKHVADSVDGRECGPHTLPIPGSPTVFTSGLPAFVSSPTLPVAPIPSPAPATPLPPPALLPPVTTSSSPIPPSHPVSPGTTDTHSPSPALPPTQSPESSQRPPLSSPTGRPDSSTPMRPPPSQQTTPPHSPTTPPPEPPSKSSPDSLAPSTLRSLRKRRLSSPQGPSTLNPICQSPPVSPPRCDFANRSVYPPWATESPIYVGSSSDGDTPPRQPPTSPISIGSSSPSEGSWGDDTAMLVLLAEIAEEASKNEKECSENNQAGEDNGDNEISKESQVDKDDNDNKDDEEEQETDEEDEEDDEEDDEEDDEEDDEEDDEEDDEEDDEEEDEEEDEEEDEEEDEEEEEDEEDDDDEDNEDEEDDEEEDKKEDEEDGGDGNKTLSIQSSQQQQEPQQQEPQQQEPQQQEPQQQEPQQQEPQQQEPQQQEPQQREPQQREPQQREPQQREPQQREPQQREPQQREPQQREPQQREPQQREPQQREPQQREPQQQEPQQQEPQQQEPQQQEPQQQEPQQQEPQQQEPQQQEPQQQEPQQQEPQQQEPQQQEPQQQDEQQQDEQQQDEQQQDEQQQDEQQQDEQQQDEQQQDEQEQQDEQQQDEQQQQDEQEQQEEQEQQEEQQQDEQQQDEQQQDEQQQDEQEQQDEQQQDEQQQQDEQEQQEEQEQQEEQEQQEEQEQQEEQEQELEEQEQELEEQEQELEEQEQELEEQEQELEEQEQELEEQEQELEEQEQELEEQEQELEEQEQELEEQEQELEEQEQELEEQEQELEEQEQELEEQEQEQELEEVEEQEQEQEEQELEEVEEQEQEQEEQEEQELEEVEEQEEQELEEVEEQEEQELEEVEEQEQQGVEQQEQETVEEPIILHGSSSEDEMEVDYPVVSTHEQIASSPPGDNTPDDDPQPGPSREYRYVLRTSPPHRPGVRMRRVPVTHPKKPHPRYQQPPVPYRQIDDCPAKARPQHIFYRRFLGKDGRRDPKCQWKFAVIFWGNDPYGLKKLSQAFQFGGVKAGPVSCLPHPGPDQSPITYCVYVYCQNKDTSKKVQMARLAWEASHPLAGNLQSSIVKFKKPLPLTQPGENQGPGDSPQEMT
# * marks the source's active call; other numbers are inactive results; ? = inconclusive; nt = no result given; + = active, no number.
SMILES,Runt-CBFb FRET,RanGTP-Imp inh,Runt-SMMHC FRET,MEX-5 binding,EBV gp42 block,LANA-H2A inh
CNc1nc(-c2cccs2)cc(C(F)(F)F)c1C#N,11,109*,88*,0,-26,1
O=C(NCc1cccc(C(F)(F)F)c1)C1CCCN(c2ncccn2)C1 (stereo not drawn),0,-1,-3,-2,-31,131*
Cc1nn(S(=O)(=O)c2ccc(F)cc2)c(C)c1S(=O)(=O)N1CCOCC1,nt,4,nt,3,nt,-3
COc1ccc(C(=O)N2CCOC2CNC(=O)C(=O)NCc2ccco2)cc1 (stereo not drawn),-1,1,-5,-2,-3,+
CN(C)CCCNC(=S)N(CCCN(C)C)Cc1cc2cc3c(cc2[nH]c1=O)OCO3,nt,-4,nt,-2,nt,20*
COc1ccc(/C=C(/C(=O)c2cccs2)N2C=CC=CC2=C(C#N)C#N)cc1,46,22*,28,2,-8,nt
Cc1sc2nc(CSCC(=O)Nc3cc(F)ccc3F)[nH]c(=O)c2c1C,nt,nt,nt,nt,nt,-1
Cc1cc([N+](=O)[O-])nn1CC(=O)NCc1nc2ccccc2[nH]1,1,174*,0,2,-28,-2
COCCNC(=O)/C(C#N)=C/c1c(N2CCN(c3ccccc3)CC2)nc2c(C)cccn2c1=O,nt,29*,nt,-3,nt,1
Cn1c(C(=O)N2CCC(C(=O)NCc3ccccc3)CC2)cc2sccc21,nt,4,nt,3,nt,1
CC1(C)CC(=O)C=C(Nc2ccc3c(c2)OCCO3)C1,-3,26*,-3,-2,-25,-1
CCN1C=C(C(=O)OC)C(c2cccc(C)c2)C(C(=O)OC)=C1,49,4,61*,1,-2,1
CCOCCCn1c(=NC(=O)c2cccs2)c(C#N)cc2c(=O)n3cccc(C)c3nc21,76*,121*,81*,-37*,54*,28*
COc1cc(CNc2ccc(N3CCCCC3)cc2)ccc1OCC(=O)NC(C)(C)C,nt,-2,nt,3,nt,-1
CC1(C)CC(=O)c2cnc3c(C#N)cnn3c2C1,0,115*,-2,-1,3,2
O=C(CSc1nncn1-c1cccnc1)Nc1ccccc1C(F)(F)F,nt,1,nt,1,nt,15
O=C(NC(Cc1ccc(O)cc1)C(=O)O)c1ccc2c(c1)OCO2 (stereo not drawn),nt,nt,nt,nt,nt,3
OC1CCN(Cc2cccc3ccccc23)CC1,1,2,1,-3,5,0
COc1ccc(C2(C)NC(=O)N(CC(=O)Nc3ccc(Br)c(C)c3)C2=O)cc1OC (stereo not drawn),nt,21*,nt,0,nt,6
O=c1cc(N2CCc3ccccc3C2)[nH]c(=O)n1-c1ccc(Br)cc1,2,124*,4,0,-13,3
CC(C)NC(=O)c1onc(CSc2cccc(F)c2)c1C(=O)O,0,2,-8,3,0,5
Nc1nc(C2CC(=O)OC23CCCCC3)cs1 (stereo not drawn),3,21*,-1,-2,-30,9
Cc1ccc(C)n1-c1sccc1C(=O)O,12,-2,1,-36*,10,nt
O=C(/C=C/c1ccc(F)cc1)N1CCCN(C(=O)/C=C/c2ccc(F)cc2)CC1,-3,-5,0,0,4,4
COc1ccc(N2CCN(S(=O)(=O)Cc3ccccc3)CC2)cc1,2,-1,2,2,-14,2
SMILES,Runt-CBFb FRET,RanGTP-Imp inh,Runt-SMMHC FRET,MEX-5 binding,EBV gp42 block,LANA-H2A inh
C[C@@H](NC(=O)c1nc[nH]c1C(=O)N1CCc2ccccc2C1)c1ccccc1,nt,nt,nt,nt,nt,1
COc1ccc2c(c1)c(C(=O)CN1CCN(Cc3ccccc3)CC1)c(C)n2C,0,-2,-2,0,-14,-12
Cc1ccc(C2C3=C(CCCC3=O)Nc3[nH]c(=S)[nH]c(=O)c32)cc1 (stereo not drawn),48,3,60*,-1,82*,0
COc1ccccc1OCCC(=O)OCC(=O)NC(C)c1ccccc1 (stereo not drawn),-1,1,0,1,-28,0
O=C(NC1CC1)c1ccc(-n2cccc2)cc1,2,4,2,-2,2,99*
CCCc1nc2c(=O)n(C)c(=O)[nH]c2n1C,122*,108*,114*,-15,20,4
Cc1ncc(CO)c(/C=N/NC(=O)c2ccc(O)cc2)c1O,24,44*,63*,-4,7,7
CCN1CCc2c(sc(NC(=O)c3ccc(S(=O)(=O)N4CCCC4)cc3)c2C(=O)NC)C1,nt,46*,nt,1,nt,-1
O=C([C@@H]1CC=C[C@@H]2CCN(C3CC3)C(=O)[C@@H]21)N1CCN(c2ccccc2)CC1,nt,1,nt,6,nt,-5
CCC(C)/C(C)=N/NC(=O)CSc1nc2ccccc2[nH]1 (stereo not drawn),7,-1,1,1,-13,0
CC1CCCN(CCCNC(=O)c2ccc(CS(=O)(=O)c3c(Cl)cccc3Cl)o2)C1 (stereo not drawn),nt,-4,nt,0,nt,-1
CCN(CC(=O)NCc1ccc(F)cc1)CC(=O)Nc1cc(S(=O)(=O)N(C)C)ccc1C,nt,nt,nt,nt,nt,-5
CCOc1cc2nc3c4ccccc4n(C)c3nc2cc1OCC,4,38*,-39,-1,-67,-1
O=C(/C=C/c1ccc(F)cc1)N1CCN(c2ccccn2)CC1,-3,-1,1,0,-17,-1
O=C(N/N=C/c1c(O)n(-c2ccccc2Cl)c(=O)c2ccccc12)c1cccnc1,20,3,86*,-10,-71,nt
Cc1cccc(N2CCN(C(=O)c3ccc4nc(-c5ccco5)c(-c5ccco5)nc4c3)CC2C)c1 (stereo not drawn),13,35*,-15,1,-5,-8
CC(C)(C)c1ccc2c(c1)OC(C(=O)N/N=C/c1ccc([N+](=O)[O-])o1)CO2 (stereo not drawn),1,-4,-6,3,-9,13
Cc1ccc(S(=O)(=O)C(C#N)c2nc3ccccc3nc2N2CCCCC2)cc1 (stereo not drawn),-39,nt,-111,nt,nt,nt
O=C(NC(CO)C(O)c1ccc([N+](=O)[O-])cc1)C(Cl)Cl (stereo not drawn),0,2,-1,-4,-29,-10
O=c1nc2s/c(=C\c3ccc(-c4ccccc4[N+](=O)[O-])o3)c(=O)n2nc1-c1ccccc1,27,3,4,-9,176*,nt
O=C(CCl)NCCN1C(=O)S/C(=C\c2cccnc2)C1=O,2,-9,2,-60*,-26,1
Cc1ccc(C(C)C)c(Oc2cnccn2)c1,nt,9,nt,1,nt,5
O=C(O)CCNC(=O)/C(=C/C=C/c1ccccc1)NC(=O)c1ccccc1,-1,-4,-1,-2,-12,18
Cc1ccc(Nc2ccc([N+](=O)[O-])ccc2=O)cc1,nt,-2,nt,-28*,nt,1
